Experimental data taken from ChEMBL document CHEMBL1145544, “Probing distal regions of the A2B adenosine receptor by quantitative structure-activity relationship modeling of known and novel agonists” (J Med Chem, 2008).

Assays:
Adenosine receptor A2b = target: T1, Adenosine receptor A2b (Homo sapiens, UniProt P29275); test: Agonist activity at human adenosine A2B receptor expressed in CHO cells assessed as stimulation of adenylate cyclase; format: functional, cell-based
T1 sequence (P29275 whole entry): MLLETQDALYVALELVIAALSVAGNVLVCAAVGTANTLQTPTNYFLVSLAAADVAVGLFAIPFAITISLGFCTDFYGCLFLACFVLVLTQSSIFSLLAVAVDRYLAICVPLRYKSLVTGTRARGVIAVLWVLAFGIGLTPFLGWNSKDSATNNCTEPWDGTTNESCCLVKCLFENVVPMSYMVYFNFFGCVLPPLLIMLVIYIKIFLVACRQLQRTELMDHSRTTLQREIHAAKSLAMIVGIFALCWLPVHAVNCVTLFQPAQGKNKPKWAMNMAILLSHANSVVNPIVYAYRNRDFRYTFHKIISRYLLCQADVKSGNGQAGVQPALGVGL
In short: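 Stably transfected CHO cells; cAMP accumulation quantified by enzyme immunoassay kit per manufacturer's manual; EC50 derived.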

[1] = target: T2, Adenosine receptor A2b (Homo sapiens) (UniProt P29275); test: Agonist activity human adenosine A2B receptor expressed in CHO cells assessed as stimulation of adenylate cyclase relative to NECA; format: functional, cell-based
T2 sequence (whole entry): T1 sequence (P29275 whole entry)
In short: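 Stably transfected CHO cells; cAMP accumulation by enzyme immunoassay kit. Relative potency computed as pEC50(compound) minus pEC50(NECA) determined in the same publication.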

Adenosine receptor A2a [2] = target: T3, Adenosine receptor A2a (Homo sapiens, UniProt P29274); test: Displacement of [3H]CGS-21680 from human adenosine A2A receptor expressed in HEK293 cells; format: cell-based
T3 sequence (P29274 whole entry): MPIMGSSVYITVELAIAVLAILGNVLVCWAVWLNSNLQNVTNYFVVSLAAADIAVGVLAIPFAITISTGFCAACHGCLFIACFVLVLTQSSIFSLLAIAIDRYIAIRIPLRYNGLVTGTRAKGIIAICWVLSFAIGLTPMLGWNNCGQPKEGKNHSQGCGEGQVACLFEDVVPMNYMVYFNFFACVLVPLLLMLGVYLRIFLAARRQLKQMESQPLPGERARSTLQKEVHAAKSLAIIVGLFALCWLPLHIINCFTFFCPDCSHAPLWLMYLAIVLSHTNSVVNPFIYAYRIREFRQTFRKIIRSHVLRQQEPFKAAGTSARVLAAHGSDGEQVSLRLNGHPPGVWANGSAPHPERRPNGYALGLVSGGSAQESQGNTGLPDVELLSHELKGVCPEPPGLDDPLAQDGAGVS

Adenosine receptor A1 = target: T4, Adenosine receptor A1 (Homo sapiens, UniProt P30542); test: Displacement of [3H]CCPA from human adenosine A1 receptor expressed in CHO cells; format: cell-based
T4 sequence (P30542 whole entry): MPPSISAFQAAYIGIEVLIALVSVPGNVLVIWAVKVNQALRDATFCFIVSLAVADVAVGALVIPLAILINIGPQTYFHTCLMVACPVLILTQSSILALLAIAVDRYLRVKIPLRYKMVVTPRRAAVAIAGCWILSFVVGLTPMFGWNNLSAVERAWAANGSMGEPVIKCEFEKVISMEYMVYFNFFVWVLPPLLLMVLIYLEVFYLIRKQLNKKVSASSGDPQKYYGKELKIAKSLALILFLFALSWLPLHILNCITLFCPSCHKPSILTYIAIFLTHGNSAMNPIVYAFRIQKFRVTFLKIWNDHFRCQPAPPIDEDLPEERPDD

[3] = target: T5, Adenosine receptor A1 (Homo sapiens) (UniProt P30542); test: Displacement of [3H]CCPA from human adenosine A1 receptor expressed in CHO cells at 10 uM; format: cell-based
T5 sequence (whole entry): T4 sequence (P30542 whole entry)
In short: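 CHO membranes expressing receptor; [3H]CCPA final 1.0 nM, Tris-HCl 50 mM pH 7.4 with 10 mM MgCl2, 1 h at 25 °C; nonspecific with 10 μM NECA; filtration and scintillation counting; percent displacement at single 10 μM test concentration.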

Adenosine receptor A2a [4] = target: T3, Adenosine receptor A2a; test: Displacement of [3H]CGS-21680 from human adenosine A2A receptor expressed in HEK293 cells at 10 uM; format: cell-based
In short: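 HEK293 membranes expressing receptor; [3H]CGS21680 final 10 nM in 50 mM Tris-HCl pH 7.4, 10 mM MgCl2, 1 h at 25 °C; nonspecific defined by 10 μM NECA; filtration, scintillation counting; percent displacement recorded at single 10 μM concentration.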

| EC50 (Adenosine receptor A2b) [nM] | Activity [1] | Ki (Adenosine receptor A2a [2]) [nM] | Ki (Adenosine receptor A1) [nM] | Activity [3] [%] | Activity (Adenosine receptor A2a [4]) [%] | SMILES |
| --- | --- | --- | --- | --- | --- | --- |
| 143 | -0.0092 | 1150 | 370 |  |  | O=C(COc1ccc(Nc2nc(OCCc3c[nH]c4cc(Br)ccc34)nc3c2ncn3[C@@H]2O[C@H](CO)[C@@H](O)[C@H]2O)cc1)Nc1ccccc1 |
| 289 | -0.315 |  |  | 29 | 40 | O=C(NNc1nc(OCCc2c[nH]c3cc(Br)ccc23)nc2c1ncn2[C@@H]1O[C@H](CO)[C@@H](O)[C@H]1O)c1ccco1 |
| 174 | -0.0944 | 2050 | 350 |  |  | NNc1nc(OCCc2c[nH]c3cc(Br)ccc23)nc2c1ncn2[C@@H]1O[C@H](CO)[C@@H](O)[C@H]1O |
| 965 | -0.838 |  | 420 |  | 46 | O=C(COc1ccc(Nc2nc(OCCc3c[nH]c4cc(Br)ccc34)nc3c2ncn3[C@@H]2O[C@H](CO)[C@@H](O)[C@H]2O)cc1)N1CCCC1 |
